# An excerpt weighted towards active compounds, which were near 1.8% of everything screened.
# NPY2 pot ag = NPY-Y2 potentiators or agonists, primary screen, cell-based; activation, % at 3.6 µM; hit rate 0.45% among 220,000; AID 1359, 2008; cells expressing NPY-Y2, potentiator/agonist read-out; Neuropeptide Y receptor type 2 (Homo sapiens), P49146; in the data active = activation above about 27%;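 note: cells stimulated with NPY near EC25 plus isoproterenol at EC100; 0% = vehicle plus submaximal agonist and 100% = vehicle plus saturating agonist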
# NPY Y2 blocker = NPY-Y2 receptor antagonists, primary screen, cell-based; NPY-Y2 expressing cells, antagonist mode; inhibition, % at 2.7 µM; hit rate 0.99% among 140,000; AID 793, 2007; in the data active = inhibition above about 17%;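 note: 0% = vehicle with agonist challenge and 100% = reference antagonist with challenge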
# NPY Y1 blocker = NPY-Y1 receptor antagonists, primary screen, cell-based; HEK293-CNG Y1 cells, membrane potential fluorescence; NPY at EC95, then isoproterenol; inhibition, % at 3.6 µM; hit rate 1% among 200,000; AID 1040, 2008;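 active = inhibition above the campaign mean inhibition of all tested compounds plus 3 SD, cut at about 20% in these data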;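 note: 0% = DMSO wells given NPY plus isoproterenol and 100% = isoproterenol alone without NPY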
# Target sequence (P25929 whole entry, looked up): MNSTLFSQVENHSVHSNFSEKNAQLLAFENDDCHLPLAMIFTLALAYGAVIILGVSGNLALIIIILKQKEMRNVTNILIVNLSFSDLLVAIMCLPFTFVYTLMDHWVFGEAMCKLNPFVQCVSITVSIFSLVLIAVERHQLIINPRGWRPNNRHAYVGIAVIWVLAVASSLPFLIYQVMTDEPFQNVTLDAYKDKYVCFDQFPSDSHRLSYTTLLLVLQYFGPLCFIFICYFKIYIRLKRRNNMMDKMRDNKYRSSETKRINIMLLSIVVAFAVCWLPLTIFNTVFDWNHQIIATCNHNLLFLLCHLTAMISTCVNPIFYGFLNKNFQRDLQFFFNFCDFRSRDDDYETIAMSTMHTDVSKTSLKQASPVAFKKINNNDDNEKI
#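 Material: HEK293 Y1/CNG channel cell line | Also added: NPY (25 nM), isoproterenol (1 µM), Ro 20-1724 (25 µM) | Compound: One concentration, 3.6 µM, in 0.4% DMSO | Schedule: 3 h dye uptake, 1 h room-temperature compound, 45 min post-isoproterenol | Signal: Membrane-potential fluorescent dye readout | Read-out: % inhibition of NPY effect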
# NPY-Y1 PAM-ag = NPY-Y1 receptor potentiators or agonists, primary screen, cell-based. Neuropeptide Y receptor type 1 (Homo sapiens), P25929. NPY-Y1 expressing cells, potentiator/agonist activation. activation, % at 3.6 µM. hit rate 0.37% among 220,000. AID 1304, 2008; in the data active = activation above about 33%, passing the limit was not always enough;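 note: cells stimulated with NPY at EC10 then isoproterenol at EC100; 0% = low agonist plus stimulus and 100% = saturating agonist plus stimulus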
# Active calls of the source: *; . = not tested or not shown.
SMILES,NPY2 pot ag,NPY Y2 blocker,NPY Y1 blocker,NPY-Y1 PAM-ag
N#Cc1c(NC(=O)CSc2ccccn2)oc(-c2ccccc2)c1-c1ccccc1,-12.1,21.3*,37.9*,-36.5
CCOC(=O)/C(=N\Nc1ccc(Br)cc1)N1CC(C)OC(C)C1 (stereo not given),-2.8,.,.,2.8
CC(C)(C)n1nnnc1C(c1ccc(Cl)cc1)N(Cc1cccnc1)Cc1ccco1 (stereo not given),-14.0,27.7*,24.9*,-23.2
COc1cccc(-c2noc(CCC(=O)NCC3CCCO3)n2)c1 (stereo not given),-11.2,.,1.6,-12.4
CCOc1cccc(-c2nc(C(N)=O)c3[nH]c(=O)n(-c4cccc(Cl)c4)c3n2)c1O,-2.1,-0.8,0.1,9.6
COc1ccc(C)cc1NC(=O)C1CC(=O)N(Cc2ccco2)C1 (stereo not given),12.8,1.7,0.7,-10.6
Cc1cc(Br)ccc1OCCn1ccnc1,0.4,2.3,0.1,12.4
COc1ccc2c(c1)-c1c(sn(-c3ccc(OC)c(OC)c3)c1=S)C(C)(C)N2,38.1*,-2.7,-3.8,52.9*
Cc1noc(C)c1CSc1nc2ccccc2c(=O)n1-c1ccc(Cl)cc1,-5.5,32.2*,27.5*,9.7
COC(=O)NC1CCC(NC(=O)OC)CC1 (stereo not given),-16.3,1.2,3.3,-15.6
COc1ccc(C(=O)Cn2nc(CNc3ccc(Br)cc3)[n+]3c2CCCCC3)cc1,-5.9,.,-3.1,-1.7
CCCc1ccc(C(=O)NNC(=O)c2ccc(Br)cc2)cc1,-6.2,4.2,0.8,2.1
COc1cc2c(cc1OC)-c1cc(NC3CCCCCC3)nc(=O)n1CC2,-3.1,42.6*,48.8*,-19.7
CCCCCOc1ccc(Br)cc1CSC(=N)N,-2.8,35.2*,45.9*,-99.4
COc1ccccc1-c1ccc(/C=C2\C=CC(=O)O2)o1,6.5,.,.,3.1
CCCCCCSc1nsc(NC(=O)CCC)n1,4.0,.,11.4,14.7
CCN=C(NS(=O)(=O)c1ccc(Br)cc1)c1ccc(Cl)cc1,0.7,.,-2.7,3.9
Nc1ccc(N=Nc2ccccc2)c2ccccc12,56.4*,.,.,49.6*
CCN(CC)S(=O)(=O)c1ccc(C)c(NC(=O)COC(=O)c2ccc(C)c(S(=O)(=O)N3CCOCC3)c2)c1,7.4,1.9,4.7,-20.5
COc1ccc(/C=N/NC(=O)c2sccc2OCc2ccc(F)cc2)cc1OC,-26.6,25.9*,11.7,-20.6
CN(C)CCOc1ncnc2c1oc1ccccc12,-13.6,2.0,-0.6,-6.0
O=C1C2C3c4ccccc4C(c4ccccc43)C2c2nc3ccccc3n21 (stereo not given),-11.0,11.4,23.8*,-17.6
OCCNCCOc1ccccc1F,-3.8,2.8,6.4,-23.5
COc1ccc2nc3cc(Cl)ccc3c(Nc3cc(C(C)C)c(O)cc3C)c2c1,59.2*,.,.,61.9*
O=C(NC(Cc1ccccc1)c1nc2ccccc2[nH]1)c1ccc(Cl)c([N+](=O)[O-])c1 (stereo not given),40.2*,0.0,-4.2,46.5*
SMILES,NPY2 pot ag,NPY Y2 blocker,NPY Y1 blocker,NPY-Y1 PAM-ag
CCCCC(=O)Nc1ccccc1N1CCOCC1,11.2,.,2.6,-12.2
CCOC(=O)CSc1nc2ccccc2c(=O)n1CC(C)C,-27.9,.,20.1*,-23.7
COc1cc(S(=O)(=O)NCCc2ccc3c(c2)OCO3)ccc1-n1cnnn1,-22.3,8.5,1.4,-36.0
COc1ccc(COC(=O)N/N=C(\C)CC(=O)Nc2ccc(Cl)cn2)cc1,6.6,.,.,16.1
Clc1ccc(CN2C3=NCCN3c3ccccc32)cc1Cl,-2.7,17.7*,39.5*,-11.2
N=c1c2c(ncn1Cc1ccco1)Oc1ccc3ccccc3c1C2c1ccccc1 (stereo not given),5.0,32.5*,39.5*,-10.9
Cc1ccnc(NC(=O)COc2ccc3oc4c(c3c2)CCCC4)c1,-6.7,11.2,21.1*,-30.6
Cc1ccc(S(=O)(=O)Cn2nnnc2C(C(C)C)N2CCc3ccccc3C2)cc1 (stereo not given),1.2,3.4,0.6,-14.5
CCn1nc([N+](=O)[O-])c(C(C#N)c2nc3ccccc3n2C)c(Cl)c1=O (stereo not given),8.5,2.9,0.1,-6.9

# Assay outcomes from PubChem BioAssay.
